Data on eleven compounds can be found in ChEMBL document CHEMBL2034884, “Synthesis, in vitro and in silico screening of ethyl 2-(6-substituted benzo[d]thiazol-2-ylamino)-2-oxoacetates as protein-tyrosine phosphatase 1B inhibitors” (Eur J Med Chem, 2012).

pIC50, pKi: −log10 of the molar value. Calls of active or inactive are those of the source. The calls are words filed in the database; no cut-off is given here.

For assay [1], the target named is T1, Tyrosine-protein phosphatase non-receptor type 1 (Homo sapiens) (UniProt P18031).
T1 sequence (whole entry): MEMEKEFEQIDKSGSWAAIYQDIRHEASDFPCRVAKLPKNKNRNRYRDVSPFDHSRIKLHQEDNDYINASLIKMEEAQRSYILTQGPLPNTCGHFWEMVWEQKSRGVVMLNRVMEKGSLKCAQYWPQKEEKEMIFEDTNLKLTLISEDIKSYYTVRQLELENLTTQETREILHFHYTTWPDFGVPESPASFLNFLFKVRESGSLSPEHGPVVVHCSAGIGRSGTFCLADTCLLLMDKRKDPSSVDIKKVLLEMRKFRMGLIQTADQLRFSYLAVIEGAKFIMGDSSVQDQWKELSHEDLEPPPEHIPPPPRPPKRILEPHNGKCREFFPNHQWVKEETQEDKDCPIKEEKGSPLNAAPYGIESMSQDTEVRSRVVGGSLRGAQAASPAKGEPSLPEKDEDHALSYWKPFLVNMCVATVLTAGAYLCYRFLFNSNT
Nature of the assay: Inhibition of human recombinant GST-tagged PTP1B expressed in Escherichia coli TB1 cells using p-NPP as substrate at 40 uM. The procedure, abridged: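 PTP-1B was cleaved from GST with thrombin and gel-filtered. Assay: 0.075 M β,β-dimethylglutarate buffer pH 7.0 with 1 mM EDTA and 1 mM DTT, 2.5 mM p-NPP, compound 40 μM final, DMSO control, 37 °C, 0.16 μg enzyme per 1 mL assay. Stopped with KOH; p-nitrophenol read at 400 nm. Residual activity is % of control, four assays, mean ± S.E.M.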

For assay [2], the target named is T1, Tyrosine-protein phosphatase non-receptor type 1 (Homo sapiens). In words: Reversible inhibition of human recombinant GST-tagged PTP1B expressed in Escherichia coli TB1 cells using p-NPP as substrate at 100 uM after 1 hr at 4 degC. The procedure, abridged: (§1)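 The enzyme, cleaved from GST, was preincubated for 1 h at 4 °C or 37 °C with 100 μM compound or a DMSO control. It was then diluted 400-fold into assay solution, and residual activity was measured at 37 °C with 5 mM p-NPP final, read at 400 nm. Triplicates, mean ± S.E.M.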

For assay [3] the target is unchanged. In words: Reversible inhibition of human recombinant GST-tagged PTP1B expressed in Escherichia coli TB1 cells using p-NPP as substrate at 100 uM after 1 hr at 37 degC. The procedure, abridged: as §1
Assay [4] shares this target. Nature of the assay: Slow binding inhibition of human recombinant GST-tagged PTP1B expressed in Escherichia coli TB1 cells using p-NPP as substrate. The procedure, abridged: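 p-Nitrophenol release from p-NPP by PTP-1B was followed over time at 400 nm at several inhibitor concentrations, at 37 °C, pH 7.0. Progress curves were examined for linearity, with and without 30 min enzyme–inhibitor preincubation before the assay.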

The target in assay [5] is T2, Tyrosine-protein phosphatase non-receptor type 1 (Homo sapiens, UniProt P18031).
T2 sequence (P18031 whole entry): T1 sequence (whole entry)
In words: Mixed-type inhibition of human recombinant GST-tagged PTP1B expressed in Escherichia coli TB1 cells using p-NPP as substrate by double reciprocal plot analysis. The procedure, abridged: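 Thrombin-cleaved, gel-filtered PTP-1B in pH 7.0 β,β-dimethylglutarate/EDTA/DTT buffer at 37 °C. Initial p-NPP hydrolysis rates were measured at eight substrate concentrations (0.5–40 mM) with increasing inhibitor concentrations. p-Nitrophenol was read at 400 nm, and Km/Vmax changes were analysed by double reciprocal plots.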

Assay [6] concerns Rattus norvegicus. Nature of the assay: Hypoglycemic activity in normoglycemic Wistar rat at 100 mg/kg, po administered as single dose measured up to 3 hrs post dose. The class given is functional. The procedure, abridged:
(§2)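 Male Wistar rats (200–250 g), n = 5 per group, given a single oral/intragastric dose suspended in 5% Tween 80. Vehicle controls received 5% Tween 80. Caudal-vein blood was taken at 0, 1, 3, 5 and 7 h and glucose read with a glucose oxidase glucometer. Results are % glycemia change versus 0 h, mean ± S.E.M., ANOVA p < 0.05.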

Assay [7] concerns Rattus norvegicus. In words: Hypoglycemic activity in glucose fed normoglycemic Wistar rat assessed as decrease in rise of blood glucose at 100 mg/kg, po single dose measured up to 4 hrs post dose by oral glucose tolerance test. The class given is functional. The arrangement: scale not given: the % may be the effect or the level left. The procedure, abridged:
(§3)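 Male Wistar rats (200–250 g), fasted 18 h, n = 5 per group. Test agents were given orally as suspensions at the listed doses, with vehicle controls. A 2 g/kg glucose load was given by the same route 10 min later. Tail-tip blood was sampled at 0, 0.5, 1, 2, 3 and 4 h. Glucose was read by the glucose oxidase glucometer method.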

Assay [8] deals with T2, Tyrosine-protein phosphatase non-receptor type 1. In words: Inhibition of human recombinant GST-tagged PTP1B expressed in Escherichia coli TB1 cells using p-NPP as substrate.
Assay [9] relates to Rattus norvegicus. In words: Hypoglycemic activity in glucose-fed normoglycemic Wistar rat assessed as decrease in rise of blood glucose at 5 to 10 mg/kg, po single dose measured up to 4 hrs post dose by oral glucose tolerance test. The class given is functional, organism-based. The procedure, abridged:
as §3

Assay [10] deals with Rattus norvegicus. Nature of the assay: Hypoglycemic activity in normoglycemic Wistar rat at 10 mg/kg, po administered as single dose measured up to 3 hrs post dose. Set-up: dose 10 mg/kg. The class given is functional, organism-based. The procedure, abridged: as §2
The subject of assay [11] is Rattus norvegicus. Nature of the assay: Hypoglycemic activity in glucose-fed normoglycemic Wistar rat assessed as decrease in rise of blood glucose at 4 mg/kg, po single dose measured up to 4 hrs post dose by oral glucose tolerance test. The class given is functional, organism-based. The arrangement: dose 4 mg/kg. The procedure, abridged: as §3
Assay [12] deals with Rattus norvegicus. Nature of the assay: Hypoglycemic activity in normoglycemic Wistar rat at 100 mg/kg, po administered as single dose measured up to 5 hrs post dose. The class given is functional. The procedure, abridged:
as §2

For the compound `CCOC(=O)C(=O)Nc1nc2ccc(OC)cc2s1`, the inhibition entry in assay [1] was “inactive”.
As to `CCOC(=O)C(=O)Nc1nc2ccc(Cl)cc2s1`, the inhibition entry in assay [2] and in assay [3] was “Active” in each case. For the same compound, in [4], the inhibition entry was “inactive”. Besides, the negative logarithm of the Ki (pKi) in [5] is 5.10. The Activity in the assay on Rattus norvegicus [6] is 30%; in the assay on Rattus norvegicus [7], greater than 20%. Also, the pIC50 in assay [8] is 5.00.
Regarding `CCOC(=O)C(=O)Nc1nc2ccc([N+](=O)[O-])cc2s1`, in assay [1], the inhibition entry is “inactive”.
Take `COc1ccc(Cl)cc1C(=O)NCCc1ccc(S(=O)(=O)NC(=O)NC2CCCCC2)cc1`: the result in the assay on Rattus norvegicus [9] and with Rattus norvegicus [10] was Active.
Turning to `CCOC(=O)C(=O)Nc1nc2ccc(S(C)(=O)=O)cc2s1`, the inhibition result in assay [1] was “inactive”.
`CCOC(=O)C(=O)Nc1nc2ccc(F)cc2s1`: the inhibition entry in [2] and in [3] was “Active” in each case. Moreover, in assay [4], the inhibition result is “inactive”. In assay [5], the pKi was 5.10. The pIC50 in [8] was 5.06.
For `CCOC(=O)C(=O)Nc1nc2ccc(N)cc2s1`, the inhibition entry in [1] was “inactive”.
The same measure, in the same setting: next, `CCOC(=O)C(=O)Nc1nc2ccc(OCC)cc2s1`: “inactive”.
`CCOc1cc(CC(=O)N[C@@H](CC(C)C)c2ccccc2N2CCCCC2)ccc1C(=O)O`: in the assay with Rattus norvegicus [11], the outcome was Active.
For the compound `CCOC(=O)C(=O)Nc1nc2ccccc2s1`, in assay [1], the inhibition result is “inactive”.
Consider `CCOC(=O)C(=O)Nc1nc2ccc(C)cc2s1`, for which the inhibition result in assay [2] and in [3] was “Active” in each case. Besides, the inhibition result in [4] is “inactive”. Moreover, in assay [5], the pKi was 5.21. In addition, the Activity with Rattus norvegicus [12] was 26%; in the assay on Rattus norvegicus [7], greater than 20%. Moreover, the pIC50 in assay [8] was 4.96.
